Laboratory results as given in ChEMBL document CHEMBL4622869, “Discovery and structure-activity relationships study of positive allosteric modulators of the M3 muscarinic acetylcholine receptor” (Bioorg Med Chem, 2020).

Tests used:
[1] = biological target: T1, Muscarinic acetylcholine receptor M4 (Rattus norvegicus) (UniProt P08485); test: (§1) Positive allosteric modulation of recombinant rat muscarinic acetylcholine receptor M4 expressed in CHOK1 cells coexpressing G-alpha16 assessed as increase in carbachol-induced intracellular calcium flux at 10 uM preincubated for 5 mins followed by carbachol addition by Fluo4-AM dye based FLIPR assay relative to carbachol; type: functional, cell-based; settings: CHO-K1
T1 sequence (whole entry): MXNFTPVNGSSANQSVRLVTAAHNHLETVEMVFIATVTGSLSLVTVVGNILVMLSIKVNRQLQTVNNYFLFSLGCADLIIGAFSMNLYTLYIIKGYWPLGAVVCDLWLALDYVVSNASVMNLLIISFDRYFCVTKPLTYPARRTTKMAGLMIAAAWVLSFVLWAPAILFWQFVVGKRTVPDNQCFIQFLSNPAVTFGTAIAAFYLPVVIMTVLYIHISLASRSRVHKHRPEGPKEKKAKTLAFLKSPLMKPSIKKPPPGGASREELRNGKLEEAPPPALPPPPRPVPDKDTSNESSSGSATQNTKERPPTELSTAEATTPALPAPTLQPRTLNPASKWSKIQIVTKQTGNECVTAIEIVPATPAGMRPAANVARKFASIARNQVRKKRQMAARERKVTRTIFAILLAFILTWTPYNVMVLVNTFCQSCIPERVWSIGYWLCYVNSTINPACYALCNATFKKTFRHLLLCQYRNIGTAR
Procedure, shortened: (§2)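 CHO-K1 cells stably expressing human or rat M1–M5; M2 and M4 lines also co-express human Gα16. Cells loaded with 3.1 μM Fluo-4 AM in HBSS/20 mM HEPES pH 7.5/BSA/2.5 mM probenecid for ~2 h at room temperature. Test substance at 10 μM final, then carbachol (0.0024 nM–100 μM) ~5 min later; Ca2+ read by FLIPR Tetra. Fold shift = carbachol EC50 without / with test substance, from logistic fits.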

[2] = biological target: T2, Muscarinic acetylcholine receptor M5 (Homo sapiens) (UniProt P08912); test: as §1, with “human” for “rat”, “M5” for “M4”, “cells” for “cells coexpressing G-alpha16”; type: functional, cell-based; settings: CHO-K1; procedure, shortened: as §2
T2 sequence (whole entry): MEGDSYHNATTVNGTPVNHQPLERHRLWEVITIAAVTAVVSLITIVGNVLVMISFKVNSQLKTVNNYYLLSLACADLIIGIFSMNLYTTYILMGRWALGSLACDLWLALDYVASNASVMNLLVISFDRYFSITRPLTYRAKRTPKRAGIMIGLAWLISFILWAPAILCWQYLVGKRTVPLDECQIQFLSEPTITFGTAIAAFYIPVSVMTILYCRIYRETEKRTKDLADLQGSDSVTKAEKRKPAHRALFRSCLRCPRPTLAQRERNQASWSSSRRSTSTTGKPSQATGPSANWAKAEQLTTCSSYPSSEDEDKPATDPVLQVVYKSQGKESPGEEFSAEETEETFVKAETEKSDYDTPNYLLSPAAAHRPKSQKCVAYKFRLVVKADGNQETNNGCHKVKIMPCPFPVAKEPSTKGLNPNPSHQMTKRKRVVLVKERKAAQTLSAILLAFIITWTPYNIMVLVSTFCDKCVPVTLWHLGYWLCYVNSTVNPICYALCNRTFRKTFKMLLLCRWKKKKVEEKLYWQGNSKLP

Thrombopoietin receptor = biological target: T3, Thrombopoietin receptor (Homo sapiens, UniProt P40238); test: Agonist activity at recombinant human c-Mpl receptor transfected in BA/F3 cells assessed as increase in cell proliferation by cell counting analysis; type: cell-based; settings: baf3
T3 sequence (P40238 whole entry): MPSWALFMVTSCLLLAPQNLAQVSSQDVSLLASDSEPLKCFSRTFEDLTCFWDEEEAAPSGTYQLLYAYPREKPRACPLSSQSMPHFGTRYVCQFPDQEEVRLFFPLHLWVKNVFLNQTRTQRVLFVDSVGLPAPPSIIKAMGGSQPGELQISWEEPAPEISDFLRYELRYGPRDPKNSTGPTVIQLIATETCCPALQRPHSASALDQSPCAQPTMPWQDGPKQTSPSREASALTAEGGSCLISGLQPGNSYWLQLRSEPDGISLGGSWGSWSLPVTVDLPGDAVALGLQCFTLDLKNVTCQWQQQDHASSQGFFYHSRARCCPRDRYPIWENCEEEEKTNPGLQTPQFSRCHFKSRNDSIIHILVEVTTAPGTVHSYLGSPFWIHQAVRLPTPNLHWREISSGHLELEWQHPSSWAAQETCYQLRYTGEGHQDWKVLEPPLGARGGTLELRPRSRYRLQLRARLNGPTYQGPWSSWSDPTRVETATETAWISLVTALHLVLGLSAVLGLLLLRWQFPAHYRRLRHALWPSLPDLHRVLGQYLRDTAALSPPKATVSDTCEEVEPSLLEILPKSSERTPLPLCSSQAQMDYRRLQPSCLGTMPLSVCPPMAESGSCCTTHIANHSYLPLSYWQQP
Procedure, shortened: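 Ba/F3 cells stably transfected with human c-Mpl by electroporation with blasticidin selection. 1×10^4 cells/well in RPMI-1640 with 10% FBS, with test substance (100 nM to 10 μM final), overnight at 37°C in 5% CO2. Cell Counting Kit added for about 5 h, then A450 read. Scale: untreated wells 0%, reference c-Mpl agonist at 1 μM 100%. EC30 from logistic regression.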

[3] = biological target: Muscarinic acetylcholine receptor M3 (Rattus norvegicus) (UniProt P08483); test: Positive allosteric modulation of muscarinic acetylcholine receptor M3 in Sprague-Dawley rat urinary bladder assessed as increase in 8 Hz electrical field stimulation-induced bladder contraction
Chain of Muscarinic acetylcholine receptor M3 (Rattus norvegicus) (P08483 whole entry, looked up): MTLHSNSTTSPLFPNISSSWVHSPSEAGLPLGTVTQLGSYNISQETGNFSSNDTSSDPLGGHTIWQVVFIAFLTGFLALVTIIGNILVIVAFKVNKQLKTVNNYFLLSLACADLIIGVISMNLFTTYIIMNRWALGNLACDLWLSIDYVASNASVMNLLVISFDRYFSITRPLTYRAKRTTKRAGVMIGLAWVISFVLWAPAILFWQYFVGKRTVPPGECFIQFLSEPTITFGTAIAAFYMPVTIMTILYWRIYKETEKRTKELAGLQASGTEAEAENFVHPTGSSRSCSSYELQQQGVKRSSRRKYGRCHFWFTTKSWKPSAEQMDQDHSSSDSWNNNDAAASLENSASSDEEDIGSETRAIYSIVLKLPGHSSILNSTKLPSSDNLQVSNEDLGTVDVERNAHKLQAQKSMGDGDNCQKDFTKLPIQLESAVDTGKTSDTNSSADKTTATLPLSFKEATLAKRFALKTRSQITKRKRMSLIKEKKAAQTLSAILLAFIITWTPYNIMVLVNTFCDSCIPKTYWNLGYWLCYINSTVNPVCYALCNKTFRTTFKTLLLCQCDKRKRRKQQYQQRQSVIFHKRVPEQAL
Procedure, shortened: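 Female Sprague-Dawley rats, 9–10 weeks old. Longitudinal bladder strips (~10×2 mm) in Krebs at 37°C, gassed with 95% O2/5% CO2. EFS at 8 Hz, 10 s trains, 0.3 ms pulses, voltage set to give about half-maximal response. Drug added cumulatively at 1, 3 and 10 μM, 10 stimulations per concentration. Contraction = peak minus basal tone, averaged over the last 3 contractions and compared with pre-drug value (n=7).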

[4] = Tmax in Crl:CD(SD) rat at 1 mg/kg, po measured up to 24 hrs by LC-MS/MS analysis; type: ADME, organism-based; settings: in vivo
Procedure, shortened: (§3)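 Male Crl:CD(SD) rats, 8 weeks old, food deprived (n=4); iv 0.3 mg/kg or po 1 mg/kg in DMF/propylene glycol/water for injection (1/1/8) containing 1 M NaOH (2 equivalents). Plasma sampled to 24 h, assayed by validated LC-MS/MS. Parameters from each animal by noncompartmental analysis, reported as means.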

[5] = AUCinfinity in Crl:CD(SD) rat at 1 mg/kg, po measured up to 24 hrs by LC-MS/MS analysis; type: ADME, organism-based; design: dose 1 mg/kg, time infinity, route oral; settings: in vivo; procedure, shortened: as §3
[6] = Half life in Crl:CD(SD) rat at 0.3 mg/kg, iv measured up to 24 hrs by LC-MS/MS analysis; type: ADME, organism-based; settings: in vivo; procedure, shortened: as §3

fold change (FC) [1]: 0.7 | fold change (FC) [2]: 94 | Activity [3]: Dose-dependent effect | Tmax [4]: 0.31 h | AUC(0-inf) [5]: 209 ng·h/mL | half-life [6]: 2.43 h
SMILES: CC[C@@H]1CCCN1Cc1sc(NC(=O)c2cnc(N3CCC(C(=O)O)CC3)cn2)nc1-c1ccc(OC)c(C(F)(F)F)c1.Cl.Cl
EC30 (Thrombopoietin receptor): > 10 µM
